In publication PMC11152992 (Nature, 2024):

Columns and labels:
5-HT1A(A365N) = test: 5-HT1A-Gi BRET at mutant receptor A365N; format: cell-based, human; conditions: 5-HT1A A365N versus wild type
5-HT1A = target: T1, 5-HT1A (Homo sapiens, UniProt P08908); test: 5-HT1A-mediated Gi1 activation, BRET; format: cell-based; conditions: for maximum drug effect (Emax): 5-HT1A-mediated activation of Gi1, BRET; for 5-HT1A efficacy (in words): Gi BRET, compared with serotonin; for EC50: read-out: Gi BRET EC50, 5-HT1A-mediated Gi1 activation, HEK293-T cells; for selectivity for 5-HT1A > 5-HT2A: Gi BRET at 5-HT1A versus Gq BRET at 5-HT2A
T1 sequence (P08908 1-422): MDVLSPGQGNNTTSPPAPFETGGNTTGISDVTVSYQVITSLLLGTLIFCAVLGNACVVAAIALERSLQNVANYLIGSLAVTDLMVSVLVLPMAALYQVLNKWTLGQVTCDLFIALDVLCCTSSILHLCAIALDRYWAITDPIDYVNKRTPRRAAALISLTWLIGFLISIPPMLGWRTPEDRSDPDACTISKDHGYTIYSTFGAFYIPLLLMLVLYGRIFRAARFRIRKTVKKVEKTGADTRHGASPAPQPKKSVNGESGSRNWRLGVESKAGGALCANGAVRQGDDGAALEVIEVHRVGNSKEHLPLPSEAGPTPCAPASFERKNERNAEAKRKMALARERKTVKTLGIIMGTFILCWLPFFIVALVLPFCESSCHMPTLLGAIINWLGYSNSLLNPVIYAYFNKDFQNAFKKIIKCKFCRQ

[1] = test system: locomotor activity (measure of 5-HT1A activation); test: Open-field locomotion assay; format: in vivo, C57BL/6J mice; conditions: mice, s.c.
How it was run: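 Male C57BL/6J mice aged 10–15 weeks were habituated for 30 min, then pretreated with vehicle or WAY-100635 (1 or 2 mg kg⁻¹ s.c.). Test compound followed 15 min later, s.c. at 0.1–3 or 0.3–10 mg kg⁻¹. Mice were placed immediately in a clear arena lit at about 330 lux. Observers were blinded; total locomotion was recorded automatically over 30 min, n = 7–8 per group.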

[2] = test system: head-twitch response (measure of 5-HT2A activation); test: Head-twitch response; format: in vivo, C57BL/6J mice; conditions: mice
[3] = Mouse brain tissue binding; format: in vitro ADME; conditions: for % Compound remaining at 4 h: 37 °C; for fraction unbound at 4 h, 5 µM: mouse, mouse brain tissue
5-HT2A(N343A) = 5-HT2A(N343A) (Homo sapiens, UniProt P28223, N343A); test: 5-HT2A-Gq BRET at mutant receptor N343A; format: cell-based; conditions: 5-HT2A N343A versus wild type
5-HT2A = 5-HT2A (Homo sapiens, UniProt P28223); test: 5-HT2A-mediated Gq activation, BRET; format: cell-based; conditions: for decrease in 5-HT2A potency: relative to 5-MeO-DMT
[4] = test system: all other G protein-coupled 5-HT receptors; test: Off-target activity at 5-HT receptors; format: cell-based, human; conditions: compared with activity at 5-HT1A
[5] = target: serotonin transporter (SERT) (Homo sapiens, UniProt P31645); test: Serotonin transporter uptake inhibition; format: cell-based
[6] = test system: other neurotransmitter transporters (OCT1, OCT2, PMAT); test: OCT1, OCT2 and PMAT uptake inhibition; format: cell-based
[7] = Pharmacokinetics in plasma and brain after s.c. administration; format: in vivo, C57BL/6 male mice; conditions: mice; for AUClast / Cmax: 1 mg/kg SC
How it was run: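 Male C57BL/6 mice (27; 3 per time point) received a subcutaneous solution formulation. Retro-orbital blood (~60 μl) was taken under light isoflurane at 0.083–12 h. Plasma and brain levels were measured by LC–MS/MS with non-compartmental analysis: Cmax and Tmax as observed, AUClast by linear trapezoidal rule, Kp calculated. For plasma protein binding, compound was spiked at 5 μM final into mouse plasma and dialysed 4 h at 37 °C.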

[8] = Mouse plasma protein binding; format: in vitro ADME; conditions: for % Compound remaining at 4 h: 37 °C; for fraction unbound at 4 h, 5 µM: mouse, mouse plasma
[9] = Human plasma protein binding; format: in vitro ADME; conditions: for % Compound remaining at 4 h: 37 °C
[10] = test system: chronic social defeat stress mice; test: Social interaction; format: in vivo, C57BL/6J mice
How it was run: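 Male C57BL/6J mice, 8 weeks old, had 10 consecutive days of 10-min defeat by a new CD-1 aggressor each day, then were housed overnight across a partition; controls were pair-housed and handled daily. Drug or vehicle was given 1 h after the last defeat, with SI testing 24 h later. The interaction ratio was interaction-zone time, target vs no-target; corner time and no-target locomotion were also scored. Pooled from three experiments; two-way ANOVA; resilient (>1) vs susceptible (<1) compared by Fisher's exact test.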

[11] = test system: chronic social defeat stress mice; test: Sucrose preference test after chronic social defeat stress; format: in vivo, C57BL/6J mice
How it was run: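 Chronic social defeat was 10 days of 10-min bouts by CD-1 aggressors in male C57BL/6J mice. On day 10, stressed mice were housed singly and habituated to two water bottles, then given a two-bottle choice between water and 1% sucrose. Data were pooled from two independent experiments.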

5-HT2A(V366N) = 5-HT2A(V366N) (Homo sapiens, UniProt P28223, V366N); conditions: 5-HT2A V366N versus wild type
Chain of 5-HT2A(V366N) (P28223 whole entry V366N): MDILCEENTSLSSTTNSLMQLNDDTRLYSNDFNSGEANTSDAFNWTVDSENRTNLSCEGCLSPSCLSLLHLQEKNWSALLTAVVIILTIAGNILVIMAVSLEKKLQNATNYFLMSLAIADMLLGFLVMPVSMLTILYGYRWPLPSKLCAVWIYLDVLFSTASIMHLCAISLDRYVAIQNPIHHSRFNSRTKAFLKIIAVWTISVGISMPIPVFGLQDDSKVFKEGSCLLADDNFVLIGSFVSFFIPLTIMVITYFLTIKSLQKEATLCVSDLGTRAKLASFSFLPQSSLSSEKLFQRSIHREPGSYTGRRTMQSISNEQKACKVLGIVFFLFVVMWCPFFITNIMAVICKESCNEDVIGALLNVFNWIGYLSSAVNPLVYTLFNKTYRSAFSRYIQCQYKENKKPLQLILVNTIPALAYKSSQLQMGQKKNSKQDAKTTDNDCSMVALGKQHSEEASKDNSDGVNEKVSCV

Chain of 5-HT2A (P28223 whole entry): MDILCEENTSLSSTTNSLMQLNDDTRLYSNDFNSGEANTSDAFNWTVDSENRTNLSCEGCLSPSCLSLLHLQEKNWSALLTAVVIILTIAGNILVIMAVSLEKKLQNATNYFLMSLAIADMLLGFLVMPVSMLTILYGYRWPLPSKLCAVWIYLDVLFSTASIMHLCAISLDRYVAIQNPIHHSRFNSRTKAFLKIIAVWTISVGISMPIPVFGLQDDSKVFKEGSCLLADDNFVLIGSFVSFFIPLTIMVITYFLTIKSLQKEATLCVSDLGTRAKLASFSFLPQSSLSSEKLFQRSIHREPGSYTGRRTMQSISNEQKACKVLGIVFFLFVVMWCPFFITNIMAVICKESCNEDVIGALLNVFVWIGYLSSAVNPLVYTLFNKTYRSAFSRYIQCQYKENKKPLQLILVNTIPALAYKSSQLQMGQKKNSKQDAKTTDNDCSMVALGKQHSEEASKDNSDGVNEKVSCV
Chain of 5-HT2A(N343A) (P28223 whole entry N343A): as the sequence (P28223 whole entry V366N) above, with N343A, N366V counted along it
Chain of serotonin transporter (SERT) (P31645 whole entry, species assumed): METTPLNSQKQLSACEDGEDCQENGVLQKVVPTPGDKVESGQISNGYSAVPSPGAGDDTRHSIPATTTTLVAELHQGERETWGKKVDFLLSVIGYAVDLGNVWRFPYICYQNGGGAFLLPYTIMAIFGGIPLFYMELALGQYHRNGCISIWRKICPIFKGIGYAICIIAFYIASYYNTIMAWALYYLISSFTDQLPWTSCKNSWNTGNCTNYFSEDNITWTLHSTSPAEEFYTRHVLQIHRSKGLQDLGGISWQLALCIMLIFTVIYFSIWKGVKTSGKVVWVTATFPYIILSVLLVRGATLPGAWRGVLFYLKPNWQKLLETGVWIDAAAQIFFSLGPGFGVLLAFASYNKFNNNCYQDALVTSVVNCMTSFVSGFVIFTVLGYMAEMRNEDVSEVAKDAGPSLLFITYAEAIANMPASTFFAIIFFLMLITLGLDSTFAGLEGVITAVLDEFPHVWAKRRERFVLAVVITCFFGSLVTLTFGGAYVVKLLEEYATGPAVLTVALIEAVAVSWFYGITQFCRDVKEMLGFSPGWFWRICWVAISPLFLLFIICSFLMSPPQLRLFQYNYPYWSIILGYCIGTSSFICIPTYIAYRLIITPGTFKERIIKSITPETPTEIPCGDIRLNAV

CN(C)CCc1c[nH]c2ccc(O)cc12 [5-OH-DMT, bufotenine]
decrease in potency by A365N mutation (5-HT1A(A365N)): about 18 fold

O=C1CCc2ccc(OCCCCN3CCN(c4cccc(Cl)c4Cl)CC3)cc2N1 [aripiprazole, reference compound]
maximum drug effect (Emax) (5-HT1A): 77.1 % of 5-HT

CCN(C)CCc1c[nH]c2ccc(OC)cc12 [5-MeO-MET]
5-HT1A efficacy (in words) (5-HT1A): full efficacy
EC50 (5-HT1A): 25.9 nM
locomotor activity in the open-field test (in words) [1]: dose-dependent locomotor suppression
HTR (in words) ([2]; following co-administration of the 5-HT1A-selective antagonist WAY-100635): strong dose-dependent activity

COc1ccc2[nH]cc(CCN3CC=CC3)c2c1 [5-MeO-3-PyrrolineT]
EC50 (5-HT1A): 0.3 nM
further increase in potency at 5-HT1A (5-HT1A; relative to 5-MeO-PyrT): around eightfold

N#Cc1ccc2[nH]cc(CCCCN3CCN(c4ccc5oc(C(N)=O)cc5c4)CC3)c2c1 [vilazodone, reference compound]
lowest concentration showing activity (5-HT1A; 5-HT1A Gi BRET, suspected slow binding kinetics): 30 pM
maximum drug effect (Emax) (5-HT1A): 97.4 % of 5-HT

NC(=O)N1c2ccccc2C=Cc2ccccc21 [Carbamazepine, reference compound]
% Compound remaining at 4 h [3]: 96%
fraction unbound at 4 h, 5 µM ([3]; pH 7.4, % Unbound): 0.118
fraction unbound at 4 h, 5 µM ([3]; pH 7.4, fu): 0.118

CN(C)CCc1c[nH]c2ccc(O)c(F)c12 [4-F,5-OH-DMT]
decrease in potency by N343A mutation (5-HT2A(N343A)): ~19 fold

COc1ccc2[nH]cc(CCN3CCCC3)c2c1F [4-F,5-MeO-PyrT, 4-fluoro, 5-methoxypyrrolidinyl-tryptamine]
maximum drug effect (Emax) (5-HT1A): 102.8 % of 5-HT
selectivity for 5-HT1A > 5-HT2A (5-HT1A): greater than 800 fold
EC50 (5-HT1A): 0.37 nM
EC50 (5-HT2A; read-out: Gq BRET EC50, 5-HT2A-mediated Gq activation): 300 nM
activity at other 5-HT receptors (in words) [4]: substantially reduced activity
activity at the serotonin transporter (in words) [5]: substantially reduced activity
activity at other neurotransmitter transporters (in words) [6]: substantially reduced activity
AUClast ([7]; Brain): 128.34 ng·h/mL
Cmax ([7]; Brain): 143.35 ng/mL
AUClast ([7]; Plasma): 26.40 ng·h/mL
Cmax ([7]; Plasma): 44.02 ng/mL
time within which compound was largely cleared ([7]; 1 mg kg^-1 s.c.): ≤ 2 h
total brain-to-plasma ratio ([7]; 1 mg kg^-1 s.c.): 3.3
unbound brain-to-plasma ratio ([7]; 1 mg kg^-1 s.c.): 0.91
time of peak brain penetration ([7]; 1 mg kg^-1 s.c., following drug administration): 30 min
estimated free drug concentration in the brain at Tmax ([7]; s.c. dose of 1 mg kg^-1, at 82.5% brain tissue binding): about 100 nM
% Bound Mean [3]: 82.5%
% Recovery [3]: 88%
% Unbound [3]: 17.5%
brain tissue binding [3]: 82.5%
fu [3]: 0.175
% Compound remaining at 4 h [3]: 96%
% Bound R1 ([3]; replicate 1, 4 h at 37 °C): 84.3%
% Bound Mean ([8]; Mouse Plasma): 37.36%
% Recovery ([8]; Mouse Plasma): 84.7%
% Unbound ([8]; Mouse Plasma): 62.64%
fu ([8]; Mouse Plasma): 0.626
% Compound remaining at 4 h ([8]; Mouse Plasma): 105.6%
% Bound R1 ([8]; Mouse Plasma, replicate 1, 4 h at 37 °C): 32.04%
% Bound Mean ([9]; Human Plasma): 26.01%
% Recovery ([9]; Human Plasma): 81.8%
% Unbound ([9]; Human Plasma): 73.99%
fu ([9]; Human Plasma): 0.740
% Compound remaining at 4 h ([9]; Human Plasma): 97.9%
% Bound R1 ([9]; Human Plasma, replicate 1, 4 h at 37 °C): 22.19%
locomotor activity in the open-field test (in words) [1]: dose-dependent locomotor suppression
lowest dose that produced suppression of locomotion [1]: 0.03 mg/kg
HTR (in words) ([2]; doses up to 3 mg kg^-1, in the presence or absence of WAY-100635): did not produce notable HTR
social avoidance phenotype (decreased interaction ratio) in stress-exposed mice ([10]; 1 mg kg^-1 s.c. 1 h after last defeat, SI test 24 h later): rescued
interaction ratio in control mice, drug versus vehicle ([10]; 1 mg kg^-1 s.c., non-stressed mice): did not show any distinguishable differences in IR
increased time in the corners of the arena in defeated mice ([10]; drug-treated stressed mice): no longer observed
number of resilient mice (SI ratio > 1) ([10]; drug-treated versus vehicle-treated stressed mice): increased the number of resilient mice
sucrose preference in stressed mice relative to vehicle-treated animals ([11]; 1 mg kg^-1 s.c., 1% sucrose two-bottle choice): significantly increased sucrose preference

COc1ccc2[nH]cc(CCN3CC=CC3)c2c1F [4-F,5-MeO-3-PyrrolineT]
EC50 (5-HT1A): 0.22 nM

COc1ccc2[nH]cc(CCN3CCCCC3)c2c1 [5-MeO-PipT, 5-methoxypiperidinyl-tryptamine]
EC50 (5-HT1A): 88.5 nM
loss of potency at 5-HT1A (5-HT1A; relative to 5-MeO-PyrT): ~42 fold

CCN(CC)C(=O)[C@@H]1C=C2c3cccc4[nH]cc(c34)C[C@H]2N(C)C1 [LSD, lysergic acid diethylamide]
effect of V366N mutation on signalling efficacy at 5-HT2A (in words) (5-HT2A(V366N)): increase in signalling efficacy

COc1ccc2[nH]cc(CCN3CCCC3)c2c1 [5-MeO-PyrT, 5-methoxy-N,N-pyrrolidinyl-tryptamine]
selectivity for 5-HT1A > 5-HT2A (5-HT1A): > 38 fold
increase in 5-HT1A > 5-HT2A selectivity (5-HT1A; cyclization of the amine moiety alone, relative to 5-MeO-DMT): approximately 38 fold
EC50 (5-HT1A): 2.1 nM
increase in potency at 5-HT1A (5-HT1A; relative to 5-MeO-DMT): about 12 fold
decrease in 5-HT2A potency (5-HT2A): about 3 fold

CCN(CC)CCc1c[nH]c2ccc(OC)cc12 [5-MeO-DET]
5-HT1A efficacy (in words) (5-HT1A): full efficacy
EC50 (5-HT1A): 37.1 nM

CN(C)CCc1c[nH]c2ccccc12 [DMT, N,N-dimethyltryptamine, reference compound]
effect of N343A mutation on potency (in words) (5-HT2A(N343A)): minor effects

O=C1CC2(CCCC2)CC(=O)N1CCCCN1CCN(c2ncccn2)CC1 [buspirone, reference compound]
maximum drug effect (Emax) (5-HT1A): 93.4 % of 5-HT

COc1ccc2[nH]cc(CCN(C)C)c2c1F [4-F,5-MeO-DMT]
increase in potency at 5-HT1A (5-HT1A; relative to 5-MeO-DMT): 14 fold
decrease in 5-HT2A potency (5-HT2A): 3 fold

CC(=O)CC(c1ccccc1)c1c(O)c2ccccc2oc1=O (stereo not shown) [Warfarin, reference compound]
% Compound remaining at 4 h ([8]; Mouse Plasma): 103.3%
fraction unbound at 4 h, 5 µM ([8]; pH 7.4, % Bound R2, Mouse Plasma, replicate 2, 4 h at 37 °C): 0.067
fraction unbound at 4 h, 5 µM ([8]; pH 7.4, % Unbound): 0.064
fraction unbound at 4 h, 5 µM ([8]; pH 7.4, fu): 0.064
% Compound remaining at 4 h ([9]; Human Plasma): 108.8%
fraction unbound at 4 h, 5 µM ([9]; human, human plasma, pH 7.4, % Bound R2, Human Plasma, replicate 2, 4 h at 37 °C): 0.015

COc1ccccc1N1CCN(CCN(C(=O)C2CCCCC2)c2ccccn2)CC1 [WAY-100635, reference compound]
increase of sucrose preference in stressed mice, treatment alone ([11]; stressed mice): not significant
